The list is not random: actives were taken first. Their share in the collection is about 1.9%.
Rin1-Abl PPI inh = human Rin1-Abl interaction inhibition; actives 0.4% (n = 360,000); TR-FRET Rin1/Abl binding, biochemical; inhibition, % at 7.35 µM; P00519+Q13671; in the data active = inhibition above about 5%, passing the limit was not always enough
GRK2 aptamer HTS = human GRK2 inhibition via aptamer displacement. bead flow cytometry, FAM-aptamer displacement from GRK2. inhibition of aptamer binding, % at 10 µM. actives 0.59% (n = 330,000). AID 488847. P25098;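 active = inhibition of aptamer binding above 40%, roughly 3 SD of noise, on plates passing a quality check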;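 note: median bead fluorescence of bound FAM aptamer so fluorescent compounds give negative values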
Target sequence (P25098 whole entry, looked up): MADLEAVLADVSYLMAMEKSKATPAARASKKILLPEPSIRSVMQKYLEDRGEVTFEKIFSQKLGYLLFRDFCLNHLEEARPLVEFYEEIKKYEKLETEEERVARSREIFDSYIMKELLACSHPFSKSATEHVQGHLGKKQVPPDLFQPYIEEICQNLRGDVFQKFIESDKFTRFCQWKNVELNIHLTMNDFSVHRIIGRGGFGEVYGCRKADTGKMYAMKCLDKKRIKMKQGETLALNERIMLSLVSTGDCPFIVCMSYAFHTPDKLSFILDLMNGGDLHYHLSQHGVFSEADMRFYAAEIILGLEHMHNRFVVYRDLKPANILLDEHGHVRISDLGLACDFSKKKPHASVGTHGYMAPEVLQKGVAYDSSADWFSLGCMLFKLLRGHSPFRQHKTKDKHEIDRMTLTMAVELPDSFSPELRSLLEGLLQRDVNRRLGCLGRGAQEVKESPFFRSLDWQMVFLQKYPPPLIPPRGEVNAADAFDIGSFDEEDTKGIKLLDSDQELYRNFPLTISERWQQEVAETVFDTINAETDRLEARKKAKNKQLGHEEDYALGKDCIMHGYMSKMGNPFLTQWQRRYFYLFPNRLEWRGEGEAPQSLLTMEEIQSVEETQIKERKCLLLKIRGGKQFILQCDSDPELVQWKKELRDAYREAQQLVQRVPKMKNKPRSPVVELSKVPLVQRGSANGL
SR-BI DiI inh = blocks mouse SR-BI lipid uptake from DiI-HDL | Q61009 | ldlA[mSR-BI] CHO cells, DiI-HDL uptake fluorescence, 3 h | actives 0.96% (n = 320,000) | inhibition, % at 12.5 µM;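 active = mean replicate inhibition of at least 70% and a set share of replicates each scoring 70 or more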;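 note: 0% = median of neutral control wells and 100% = median of positive control wells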
SR-BI DiI-HDL act = activators of SR-BI mediated HDL lipid uptake. CHO ldlA[mSR-BI] cells, DiI-HDL uptake fluorescence, 3 h; 100 = double the neutral-control signal. activation, % at 12.5 µM. actives 0.096% (n = 320,000);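 active = mean replicate activation of at least 60% and every replicate at or above 60%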;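 note: 0% = median plate neutral-control signal and 100% = twice that signal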
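Assay system: LDL receptor-deficient CHO ldlA cells overexpressing murine SR-BI / Medium: BSA-supplemented, HEPES-buffered Ham's F12, pH 7.4 / Probe or stimulus: DiI-labelled HDL at 10 µg/mL final / Timing: compound with DiI-HDL co-incubation, 3 h at 37 °C / Technique: bottom-read cell fluorescence after medium removal, ex 550/em 595 nm / Measure: HDL uptake via cellular fluorescence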
Rin1 Abl conf = confirmation of inhibitors of human Rin1-Abl interaction. shares compounds with Rin1-Abl PPI inh. TR-FRET Rin1-Abl binding, purified proteins. inhibition, % at 7.35 µM. actives 49% (n = 1,300); in the data active = inhibition above about 6.5%
GFP quench-1 = quenches GFP fluorescence, counter-screen for Rin1-Abl inhibitors. shares compounds with Rin1-Abl PPI inh. inhibitors/quenchers counterscreen. inhibition, % at 6.75 µM. actives 8.5% (n = 1,300). AID 602125; in the data active = inhibition above about 6.5%;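 note: ABL1-eGFP fusion protein alone without its partner RIN1-SBP; 0% = protein with vehicle and 100% = wells lacking protein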
GFP quench DR = quenches GFP in dose response, Rin1-Abl counter-screen; GFP fluorescence interference/quenching counterscreen; 230 tested, under 10 active; AID 602182; IC50, µM; shares compounds with Rin1-Abl PPI inh;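 note: ABL1-eGFP fusion protein alone without its RIN1 binding partner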
GFP quench-2 = GFP quenching artifact for Rin1-Abl inhibitor hits; shares compounds with Rin1-Abl PPI inh; GFP fluorescence quenching counterscreen, biochemical; IC50, µM; 25 tested, under 10 active
Starred values were filed as active, the others as inactive; nt = not tested or not shown. Unless noted, the rule behind the calls is not given here.

SMILES	Rin1-Abl PPI inh	GRK2 aptamer HTS	SR-BI DiI inh	SR-BI DiI-HDL act	Rin1 Abl conf	GFP quench-1	others
COc1ccc(CC(=O)OCC(=O)NCc2ccccc2Cl)cc1OC	10*	1	-80	80*	3	0
Cc1cc(S(=O)(=O)N2CCN(C(=O)CCC(=O)N3CCOCC3)CC2)ccc1Br	16*	0	-8	8	21*	0	GFP quench DR=>68
O=C(NCc1ccccc1)N1CCN(c2ccccc2)CC1	-2	21	11	-11	nt	nt
CC1=NN(c2ccccc2)C(=O)/C1=C\c1cn(-c2ccccc2)nc1C	-1	0	-21	21	nt	nt
CCOC(=O)N1CCC(n2c(=S)[nH]c3cc(OCC)c(OCC)cc3c2=O)CC1	1	11	69	-69	nt	nt
CC(/C=C/c1ccco1)=N/NC(=O)CNc1ccccc1C	-1	0	-8	8	nt	nt
COc1ccc(C2C3=C(CC(C)(C)CC3=O)Oc3ncn(CCO)c(=N)c32)cc1OC (stereo not drawn)	14*	6	-14	14	1	0
O=C1CCC([N+](=O)[O-])C(c2ccc(Br)cc2)N1 (stereo not drawn)	11*	0	-7	7	8.1*	-1
Cc1ccc(S(=O)(=O)N2C[C@H]3[C@H]4C(=O)N(c5ccccc5)C(=O)[C@H]4CC(=O)[C@H]3[C@@H]2c2cccc3ccccc23)cc1	48*	nt	nt	nt	-1	-2
CC(=O)Nc1ccc(-c2ccnc3c2CC(C)(C(=O)NCc2ccc(N4CCN(C)CC4)cc2)O3)cc1 (stereo not drawn)	8.7*	nt	nt	nt	6.6*	0
CN(Cc1cnccn1)Cc1c(C(=O)N2CCc3ccccc3C2)nc2ccc(Cl)cn12	-1	0	-21	21	nt	nt
Cc1cccc(C)c1NC(=O)CN(Cc1ccccc1)Cc1ccccc1	2	nt	nt	nt	nt	nt
CCN(C1CCCCC1)S(=O)(=O)c1ccc(-n2cnnn2)c(C)c1	14*	1	6	-6	-1	0
O=S(=O)(Cc1ccccc1)N1CCN(c2ncccn2)CC1	7.2*	0	-13	13	-1	0
O=c1[nH]c(Nc2ccccc2)cc2ccccc12	5.6*	34	-8	8	2	-2
CC(=O)c1c(C)[nH]c(C(=O)Nc2ccccc2N2CCOCC2)c1C	4.7*	1	46	-46	-3	0
CCC(C)N1C(=O)CCC1C(=O)N1CCN(c2ccccc2F)CC1 (stereo not drawn)	5.3*	2	-31	31	-1	0
COc1ccc([C@H]2/C=C\CN(C(=O)c3ccc(C)cc3)[C@@H](C)C(=O)N2Cc2ccc(F)cc2)cc1	1	0	-14	14	nt	nt
O=C(O)c1ccc2nc(-c3ccco3)c(-c3ccco3)nc2c1	14*	nt	-4	4	2	5
O=C(c1ccncc1)N1CCN(C2CCCCC2)CC1	10*	2	4	-4	1	-1
COc1ccc(NC(=S)NCc2ccc3c(c2)cc(C)n3C)cc1	-7	1	17	-17	nt	nt
O=C(Cc1ccc(NC(=O)C2CCN(C(=O)C3CCCCC3)CC2)cc1)Nc1ccc(C(=O)N2CCOCC2)cc1	39*	nt	9	-9	44*	0	GFP quench DR=>68;GFP quench-2=>68
COc1ccc(C(=O)OCC(=O)c2ccco2)cc1[N+](=O)[O-]	4	nt	nt	nt	nt	nt
COc1cc(/C=C2\C(=O)N(c3ccc(S(N)(=O)=O)cc3)N=C2C)ccc1OC(=O)c1ccco1	10*	0	-6	6	-1	0
C=CCOc1ccc(/C=N/NC(=O)C(=O)Nc2ccccn2)cc1OC	6.5*	0	0	0	14*	-1
SMILES	Rin1-Abl PPI inh	GRK2 aptamer HTS	SR-BI DiI inh	SR-BI DiI-HDL act	Rin1 Abl conf	GFP quench-1	others
COc1cc(CNc2ncnc3c2ncn3[C@H]2CN(CCN3CCOCC3)C[C@@H](CO)O2)cc(OC)c1OC	2	nt	nt	nt	nt	nt
O=C(NNC(=O)c1cc(O)c(O)c(O)c1)NC1CCCCC1	22*	0	-17	17	22*	14*
COc1cc(OC)c(NC(=S)Nc2cc(Cl)cc(Cl)c2)cc1Cl	0	0	66	-66	nt	nt
C[C@H](O)CNC(=O)c1[nH]cnc1C(=O)Nc1cccc(Cl)c1	-1	nt	nt	nt	nt	nt
O=C(NCc1ccccc1Cl)c1ccc2nc([C@@H]3O[C@H](CO)[C@@H](O)[C@H]3O)[nH]c2c1	2	nt	nt	nt	nt	nt
COc1ccc(CN(C)C(C)C(=O)Nc2ccc(S(=O)(=O)N3CCOCC3)cc2)c(OC)c1 (stereo not drawn)	0	3	2	-2	nt	nt
CCN(CC)c1ccc(C=NN2CCCCCC2)cc1	33*	nt	-2	2	-2	1
CCC(=O)NC(c1ccc(C)cc1)c1ccc2cccnc2c1O (stereo not drawn)	11*	2	20	-20	6.8*	2
Cc1cccc2cc(C(c3nnnn3C(C)(C)C)N(Cc3ccco3)CC3CCCO3)c(=O)[nH]c12 (stereo not drawn)	5.8*	16	-16	16	9.1*	3
CC1NC(=O)c2cc3ccccc3cc2-n2c1nc1cc(Cl)ccc1c2=O (stereo not drawn)	2	nt	nt	nt	nt	nt
COC(=O)[C@@H](NCc1cccc(CN([C@H](C(=O)OC)C(C)C)S(C)(=O)=O)c1)C(C)C	0	0	3	-3	nt	nt
CN(CC(=O)Nc1ccc(C#N)cc1)Cc1ccc(Cl)c(Cl)c1	6.1*	1	7	-7	0	-1
NC1=C(c2ccc([N+](=O)[O-])cc2)C(=O)CO1	-4	1	-8	8	nt	nt
CC(=O)NC(c1ccc(C)cc1)c1cc([N+](=O)[O-])c2cccnc2c1O (stereo not drawn)	6	2	-17	17	nt	nt
CS(=O)(=O)c1ccc(Cl)c(NC(=O)CSc2nnc3n2CCCCC3)c1	0	nt	nt	nt	nt	nt
Cc1ccc2c(c1)c(=O)c1c3n2CCN(C(=O)CCl)C3CC1 (stereo not drawn)	9.4*	10	13	3	2	5
O=C(C[C@H]1C/C=C\C[C@@H](Cc2ccc(F)cc2)C(=O)OC[C@H]2CCCN2C1=O)NCCO	-2	6	-41	41	nt	nt
